As a reminder, the MBC is the lowest tested concentration that kills the bacteria rather than only halting them.

Consider two compounds from ChEMBL document CHEMBL4350958, “Rational Design of Short Peptide Variants by Using Kunitzin-RE, an Amphibian-Derived Bioactivity Peptide, for Acquired Potent Broad-Spectrum Antimicrobial and Improved Therapeutic Potential of Commensalism Coinfection of Pathogens” (J Med Chem, 2019).

Data set [1] deals with Escherichia coli. As to the kind of experiment: Antibacterial activity against Escherichia coli ATCC 25922 measured after 24 hrs. In kind it is functional. A digest of the protocol:
(§1)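 Broth microdilution adapted from NCCLS. Mid-log bacteria were diluted in MHB to a final (0.5–1) × 10^5 CFU mL−1. Peptides were serially diluted in 0.2% BSA and mixed with an equal volume of cells. After 24 h at 37 °C, MIC was read at A492 as the lowest concentration inhibiting 95% of growth. At least three independent experiments, each with three technical replicates.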

The test system of data set [2] is Escherichia coli. The experiment in a line: Antibacterial activity against Escherichia coli UB1005 measured after 24 hrs. It counts as functional. An outline of the steps:
as §1

Data set [3] has as its system Staphylococcus aureus. The experiment in a line: Antibacterial activity against methicillin-resistant Staphylococcus aureus ATCC 43300 measured after 24 hrs. In kind it is functional. A digest of the protocol: (§2)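 Broth microdilution modified from NCCLS. Mid-log bacteria at (0.5–1) × 10^5 CFU mL−1 in MHB, mixed with peptides serially diluted in 0.2% BSA. Incubated 24 h at 37 °C, read at A492. MIC taken as lowest concentration giving 95% growth inhibition. At least three independent experiments, each with three technical replicates.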

The test system of data set [4] is Staphylococcus epidermidis. The experiment in a line: Antibacterial activity against Staphylococcus epidermidis ATCC 12228 measured after 24 hrs. In kind it is functional. An outline of the steps:
as §1

The test system of data set [5] is Staphylococcus aureus. As to the kind of experiment: Antibacterial activity against Staphylococcus aureus ATCC 29213 measured after 24 hrs. It counts as functional. A digest of the protocol:
as §2

For data set [6], the system named is Candida albicans. The experiment in a line: Antifungal activity against Candida albicans cgmcc2.2086 measured after 48 hrs by broth microdilution method. In kind it is functional. An outline of the steps: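 Modified CLSI M27-A2 microdilution. Yeast colonies were diluted in MOPS-buffered RPMI 1640 to a final (0.5–1) × 10^3 CFU mL−1 and mixed with an equal volume of peptide serially diluted in 0.2% BSA. After 48 h at 28 °C, MIC was read at A492 as the lowest concentration inhibiting 95% of growth. At least three independent experiments, each with three technical replicates.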
On the technique in general: In broth dilution the organism is exposed to a series of concentrations in liquid medium.

Data set [7] concerns Salmonella typhimurium. As to the kind of experiment: Bactericidal activity against Salmonella typhimurium ATCC 14028 incubated for 24 hrs followed by replating on agar plate and measured after overnight incubation. It counts as functional. A digest of the protocol:
(§3)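 Mid-log bacteria diluted in MHB to (0.5–1) × 10^5 CFU/mL and mixed 1:1 with peptide serially diluted in 0.2% BSA. After 24 h at 37 °C, 50 μL of each mixture was plated on agar and incubated overnight. MBC taken as the lowest concentration killing >99.9% of cells. At least three independent experiments, each with three technical replicates.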

The test system of data set [8] is Escherichia coli. As to the kind of experiment: Bactericidal activity against Escherichia coli K99 incubated for 24 hrs followed by replating on agar plate and measured after overnight incubation. In kind it is functional. An outline of the steps:
as §3

Data set [9] has as its system Salmonella typhimurium. As to the kind of experiment: Bactericidal activity against Salmonella typhimurium C7731 incubated for 24 hrs followed by replating on agar plate and measured after overnight incubation. It counts as functional. A digest of the protocol:
as §3

Data set [10] concerns Staphylococcus aureus. As to the kind of experiment: Bactericidal activity against methicillin-resistant Staphylococcus aureus ATCC 43300 incubated for 24 hrs followed by replating on agar plate and measured after overnight incubation. In kind it is functional. A digest of the protocol:
(§4)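 After the 24 h, 37 °C MHB microdilution MIC assay, 50 μL from each well was plated on agar and incubated overnight. MBC taken as lowest peptide concentration killing >99.9% of cells. At least three independent experiments, each with three technical replicates.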

The subject of data set [11] is Staphylococcus epidermidis. As to the kind of experiment: Bactericidal activity against Staphylococcus epidermidis ATCC 12228 incubated for 24 hrs followed by replating on agar plate and measured after overnight incubation. In kind it is functional. A digest of the protocol: as §3
Data set [12] deals with Staphylococcus aureus. The experiment in a line: Bactericidal activity against Staphylococcus aureus ATCC 25923 incubated for 24 hrs followed by replating on agar plate and measured after overnight incubation. In kind it is functional. A digest of the protocol: as §4
Data set [13] relates to Staphylococcus aureus. As to the kind of experiment: Bactericidal activity against Staphylococcus aureus ATCC 29213 incubated for 24 hrs followed by replating on agar plate and measured after overnight incubation. It counts as functional. A digest of the protocol:
as §4

Data set [14] concerns Escherichia coli. The experiment in a line: Antibacterial activity against Escherichia coli ATCC 25922 measured after 18 to 24 hrs in presence of CaCl2. In kind it is functional.
For data set [15], the system named is Escherichia coli. The experiment in a line: Antibacterial activity against Escherichia coli ATCC 25922 measured after 18 to 24 hrs in presence of MgCl2. It counts as functional.
Data set [16] has as its system Staphylococcus aureus. The experiment in a line: Antibacterial activity against Staphylococcus aureus ATCC 29213 measured after 18 to 24 hrs in presence of NaCl. It counts as functional.
The subject of data set [17] is Staphylococcus aureus. The experiment in a line: Antibacterial activity against Staphylococcus aureus ATCC 29213 measured after 18 to 24 hrs in presence of CaCl2. In kind it is functional.
The test system of data set [18] is Candida albicans. The experiment in a line: Antifungal activity against Candida albicans cgmcc2.2086 measured after 48 hrs in presence of MgCl by broth microdilution method. In kind it is functional.
A short description of data set [19]: Antibacterial activity against Salmonella pullorum ATCC 7913 measured after 24 hrs. It counts as functional, Salmonella enterica subsp. enterica serovar Pullorum. Conditions: Salmonella enterica, ATCC 7913, 24 h. A digest of the protocol:
as §1

Data set [20] is described as follows: Bactericidal activity against Salmonella pullorum ATCC 7913 incubated for 24 hrs followed by replating on agar plate and measured after overnight incubation. In kind it is functional, Salmonella enterica subsp. enterica serovar Pullorum. Particulars: Salmonella enterica, ATCC 7913, 24 h; read-out: MBC>99.9. An outline of the steps: as §3
A short description of data set [21]: Therapeutic index, ratio of MHC10 for hemolytic activity in human RBC to MIC95 against methicillin-resistant Staphylococcus aureus ATCC 43300. In kind it is toxicity. Particulars: human red blood cells (erythrocytes), read-out: TI. A digest of the protocol: (§5)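 Therapeutic index = MHC divided by MIC. MHC is the lowest concentration giving >10% lysis of human RBC (1 h, 37 °C, 1-128 µM, A576). MIC is 95% growth inhibition by broth microdilution: bacteria in MHB 24 h at 37 °C; Candida in MOPS-buffered RPMI 1640 at (0.5–1) × 10^3 CFU mL−1, 48 h at 28 °C.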

Data set [22] can be described thus: Therapeutic index, ratio of MHC10 for hemolytic activity in human RBC to MIC95 against Staphylococcus epidermidis ATCC 12228. It counts as toxicity. Particulars: human red blood cells (erythrocytes), read-out: TI. An outline of the steps: as §5
Data set [23] can be described thus: Therapeutic index, ratio of MHC10 for hemolytic activity in human RBC to MIC95 against Staphylococcus aureus ATCC 29213. In kind it is toxicity. Conditions: human red blood cells (erythrocytes), read-out: TI. A digest of the protocol:
as §5

A short description of data set [24]: Therapeutic index, ratio of MHC10 for hemolytic activity in human RBC to MIC95 against Candida tropicalis cgmcc2.1975. Particulars: human red blood cells (erythrocytes), read-out: TI. In kind it is toxicity. An outline of the steps: as §5
Setting [25] is: Salmonella enterica subsp. enterica serovar Typhimurium.

≈ marks a conversion by molar mass, not a printed value.

For GENTAMICIN, the MIC95 in the data set on Escherichia coli [1] is 1 µM; against Escherichia coli [2], 0.5 µM; against Staphylococcus aureus [3], 8 µM; in data set [4], 1 µM; in the data set on Staphylococcus aureus [5] it was 1 µM; in the data set on Candida albicans [6] it was over 128 µM. Besides, the MIC95 was 1 µM with Escherichia coli [14]; 1 µM with Escherichia coli [15]; 2 µM in the data set with Staphylococcus aureus [16]; 4 µM in the data set with Staphylococcus aureus [17]; over 128 µM in the data set on Candida albicans [18]. For the same compound, the MBC>99.9 came out at 4 µM against Salmonella typhimurium [7] (setting [25]); 0.5 µM in the data set with Escherichia coli [8]; 2 µM against Salmonella typhimurium [9] (setting [25]); 16 µM in the data set on Staphylococcus aureus [10]; 2 µM in data set [11]; 1 µM against Staphylococcus aureus [12]. In the data set on Staphylococcus aureus [13], this compound displayed an MBC>99.9 of 1 µM.
On to `CC[C@H](C)[C@H](NC(=O)CN)C(=O)NCC(=O)N[C@@H](C)C(=O)N[C@H](C(=O)N[C@@H](CC(C)C)C(=O)N[C@@H](CCCCN)C(=O)N[C@H](C(=O)N[C@@H](CC(C)C)C(=O)N[C@H](C(=O)N[C@H](C(=O)NCC(=O)N[C@@H](CC(C)C)C(=O)N1CCC[C@H]1C(=O)N[C@@H](C)C(=O)N[C@@H](CC(C)C)C(=O)N[C@H](C(=O)N[C@@H](CO)C(=O)N[C@@H](Cc1c[nH]c2ccccc12)C(=O)N[C@H](C(=O)N[C@@H](CCCCN)C(=O)N[C@@H](CCCNC(=N)N)C(=O)N[C@@H](CCCCN)C(=O)N[C@@H](CCCNC(=N)N)C(=O)N[C@@H](CCC(N)=O)C(=O)N[C@@H](CCC(N)=O)C(N)=O)[C@@H](C)CC)[C@@H](C)CC)[C@@H](C)O)[C@@H](C)O)C(C)C)C(C)C` [MELITTIN], for which the MIC95 is 2 µM (≈ 5.69 µg/mL) with Escherichia coli [1] (ATCC 25922, 24 h); 2 µM (≈ 5.69 µg/mL) against Escherichia coli [2] (UB1005, 24 h); 1 µM (≈ 2.85 µg/mL) against Staphylococcus aureus [3] (ATCC 43300, 24 h); 2 µM (≈ 5.69 µg/mL) in [19]; 2 µM (≈ 5.69 µg/mL) in data set [4] (ATCC 12228, 24 h); 4 µM (≈ 11.4 µg/mL) in the data set with Staphylococcus aureus [5] (ATCC 29213, 24 h). In addition, the MIC95 in the data set with Candida albicans [6] (cgmcc2.2086, 48 h) is 4 µM (≈ 11.4 µg/mL); in the data set with Escherichia coli [14], 8 µM; in the data set on Escherichia coli [15], 4 µM; with Staphylococcus aureus [16], 8 µM; with Staphylococcus aureus [17], 8 µM; in the data set on Candida albicans [18] (cgmcc2.2086, 48 h) it was 4 µM. The MBC came to 2 µM (≈ 5.69 µg/mL) in the data set on Salmonella typhimurium [7] (Salmonella enterica, ATCC 14028, 24 h, read-out: MBC>99.9); 2 µM (≈ 5.69 µg/mL) in data set [20]; 2 µM (≈ 5.69 µg/mL) in the data set with Escherichia coli [8] (K99, 24 h, read-out: MBC>99.9); 4 µM (≈ 11.4 µg/mL) with Salmonella typhimurium [9] (Salmonella enterica, C7731, 24 h, read-out: MBC>99.9); 4 µM (≈ 11.4 µg/mL) with Staphylococcus aureus [10] (ATCC 43300, 24 h, read-out: MBC>99.9); 4 µM (≈ 11.4 µg/mL) in data set [11] (ATCC 12228, 24 h, read-out: MBC>99.9). The MBC in the data set with Staphylococcus aureus [12] (ATCC 25923, 24 h, read-out: MBC>99.9) was 8 µM (≈ 22.8 µg/mL); in the data set with Staphylococcus aureus [13] (ATCC 29213, 24 h, read-out: MBC>99.9), 8 µM (≈ 22.8 µg/mL). Besides, the selectivity ratio in data set [21] was 0.35; in [22], 0.35; in data set [23], 0.35; in [24], 0.32.
